# What was measured:
# MDA-MB-435 = test: Growth inhibition of human MDA-MB-435 cells after 48 hrs by coulter counting analysis; type: functional; settings: MDA-MB-435, 48 h
# Outline: (§1)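 NCI five-dose screen at 0.01-100 µM, diluted from DMSO stocks in buffered saline (final DMSO <1%). Cells at 6×10^4 cells/ml in RPMI 1640 with 10% FBS, in duplicate wells, at 37 °C under 5% CO2 for 48 h. Cells diluted tenfold in saline and Coulter-counted. GI50, TGI and LC50 taken from log concentration-growth inhibition curves.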
# [1] = target: Cyclin-dependent kinase 4/cyclin D1 (Homo sapiens) (UniProt P11802+P24385); test: Inhibition of CDK4/Cyclin D1 (unknown origin) at 20 uM after 30 mins by scintillation counting analysis relative to control; type: protein-complex assay
# Outline: (§2)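 Recombinant kinases, cloned, expressed and purified in-house. Radiometric ³³P-ATP assay with kinase at ~10-50 nM final and 1-5 µg peptide or protein substrate. Compound at 20 µM final, in duplicate. Reaction started by adding ATP, run 30 min at ambient temperature, then spotted on P81 phosphocellulose. Plates washed in 1% phosphoric acid and counted by scintillation. No-substrate blank subtracted. Result is mean % activity change versus DMSO control.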
# SK-OV-3 = test: Growth inhibition of human SKOV3 cells after 48 hrs by coulter counting analysis; type: functional; settings: SK-OV-3, 48 h
# Outline: (§3)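 Five-dose NCI-60 follow-up, 0.01–100 µM, made from DMSO stock in buffered saline (final DMSO <1%), in duplicate wells. Cells in RPMI 1640 with 10% FBS at 6×10^4 cells/ml, 37 °C, 5% CO2, 48 h. Cells diluted tenfold in saline, Coulter-counted and corrected for dilution. GI50, TGI and LC50 taken from log concentration–percent growth curves.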
# [2] = Growth inhibition of human HCT15 cells after 48 hrs by coulter counting analysis; type: functional; settings: HCT-15, 48 h; outline: as §1
# NCI-H460 = test: Growth inhibition of human NCI-H460 cells after 48 hrs by coulter counting analysis; type: functional; settings: NCI-H460, 48 h; outline: as §3
# HOP-62 = test: Growth inhibition of human HOP62 cells after 48 hrs by coulter counting analysis; type: functional; settings: HOP-62, 48 h; outline: as §1
# HT-29 = test: Growth inhibition of human HT-29 cells after 48 hrs by coulter counting analysis; type: functional; settings: HT-29, 48 h; outline: as §1
# [3] = Growth inhibition of human OVCAR5 cells after 48 hrs by coulter counting analysis; type: functional; settings: OVCAR-5, 48 h; outline: as §3
# SK-MEL-2 = test: Growth inhibition of human SK-MEL-2 cells after 48 hrs by coulter counting analysis; type: functional; settings: SK-MEL-2, 48 h; outline: as §3
# NCI-H226 = test: Growth inhibition of human NCI-H226 cells after 48 hrs by coulter counting analysis; type: functional; settings: NCI-H226, 48 h; outline: as §3
# [4] = target: Cyclin-dependent kinase 2/cyclin E1 (Homo sapiens) (UniProt P24864+P24941); test: Inhibition of CDK2/Cyclin E1 (unknown origin) at 20 uM after 30 mins by scintillation counting analysis relative to control; type: protein-complex assay; outline: as §2
# [5] = Growth inhibition of human OVCAR3 cells after 48 hrs by coulter counting analysis; type: functional; settings: OVCAR-3, 48 h; outline: as §3
# Malme-3M = test: Growth inhibition of human MALME-3M cells after 48 hrs by coulter counting analysis; type: functional; outline: as §1
# [6] = Growth inhibition of human HOP92 cells after 48 hrs by coulter counting analysis; type: functional; settings: HOP-92, 48 h; outline: as §1
# HCT-116 = test: Growth inhibition of human HCT116 cells after 48 hrs by coulter counting analysis; type: functional; settings: HCT-116, 48 h; outline: as §1
# ACHN = test: Growth inhibition of human ACHN cells after 48 hrs by coulter counting analysis; type: functional; outline: as §1
# NCI-H522 = test: Growth inhibition of human NCI-H522 cells after 48 hrs by coulter counting analysis; type: functional; settings: NCI-H522, 48 h; outline: as §3
# [7] = Growth inhibition of human HCC2998 cells after 48 hrs by coulter counting analysis; type: functional; settings: HCC 2998, 48 h; outline: as §1
# MCF7 = test: Growth inhibition of human MCF7 cells after 48 hrs by coulter counting analysis; type: functional; settings: MCF7, 48 h; outline: as §1
# IGROV-1 = test: Growth inhibition of human IGROV1 cells after 48 hrs by coulter counting analysis; type: functional; settings: IGROV-1, 48 h; outline: as §1
# SW-620 = test: Growth inhibition of human SW620 cells after 48 hrs by coulter counting analysis; type: functional; settings: SW-620, 48 h; outline: as §3
# SNB-75 = test: Growth inhibition of human SNB75 cells after 48 hrs by coulter counting analysis; type: functional; settings: SNB-75, 48 h; outline: as §3
# SK-MEL-5 = test: Growth inhibition of human SK-MEL-5 cells after 48 hrs by coulter counting analysis; type: functional; settings: SK-MEL-5, 48 h; outline: as §3
# NCI-H23 = test: Growth inhibition of human NCI-H23 cells after 48 hrs by coulter counting analysis; type: functional; settings: NCI-H23, 48 h; outline: as §3
# [8] = Growth inhibition of human SF295 cells after 48 hrs by coulter counting analysis; type: functional; settings: SF-295, 48 h; outline: as §3
# [9] = Growth inhibition of human NCI-ADR-RES cells after 48 hrs by coulter counting analysis; type: functional; outline: as §3
# K562 = test: Growth inhibition of human K562 cells after 48 hrs by coulter counting analysis; type: functional; settings: K562, 48 h; outline: as §1
# [10] = Growth inhibition of human OVCAR8 cells after 48 hrs by coulter counting analysis; type: functional; settings: OVCAR-8, 48 h; outline: as §3
# 786-0 = test: Growth inhibition of human 786-0 cells after 48 hrs by coulter counting analysis; type: functional; settings: 786-0, 48 h; outline: as §1
# KM12 = test: Growth inhibition of human KM12 cells after 48 hrs by coulter counting analysis; type: functional; settings: KM12, 48 h; outline: as §1
# M14 = test: Growth inhibition of human M14 cells after 48 hrs by coulter counting analysis; type: functional; settings: M14, 48 h; outline: as §1
# [11] = Growth inhibition of human MOLT4 cells after 48 hrs by coulter counting analysis; type: functional; settings: MOLT-4, 48 h; outline: as §3
# [12] = Growth inhibition of human RXF393 cells after 48 hrs by coulter counting analysis; type: functional; settings: RXF 393, 48 h; outline: as §3
# U-251 = test: Growth inhibition of human U251 cells after 48 hrs by coulter counting analysis; type: functional; settings: U-251, 48 h
# Outline: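 NCI five-dose screen, 0.01-100 µM, from DMSO stocks diluted in buffer saline (final DMSO <1%). Cells grown in RPMI 1640 + 10% FBS, seeded at 6×10^4 cells/ml, in duplicate wells. Exposure 48 h at 37 °C, 5% CO2. Cells diluted 10-fold in saline and counted by Coulter counter. GI50 derived from log concentration–percent growth inhibition curves. Controls carried matching PBS/saline/DMSO.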
# A549 = test: Growth inhibition of human A549/ATCC cells after 48 hrs by coulter counting analysis; type: functional; settings: A549, 48 h; outline: as §1
# CAKI-1 = test: Growth inhibition of human CAKI-1 cells after 48 hrs by coulter counting analysis; type: functional; settings: CAKI-1, 48 h; outline: as §1
# [13] = read-out: LC50 (the source's name)
smiles,measurement,setting,value
COc1c2occc2c(OC)c2c(=O)c(CN3CCOCC3)c(/C=C/c3ccc(N(C)C)cc3)oc12,GI50,MDA-MB-435,2050 nM
same,inhibition,[1],12%
same,GI50,SK-OV-3,2720 nM
same,GI50,[2],2250 nM
same,GI50,NCI-H460,2020 nM
same,"LC50 (lethal concentration, 50% net cell kill)",NCI-H460,8480 nM
same,GI50,HOP-62,2330 nM
same,GI50,HT-29,2200 nM
same,CC50,HT-29; [13],6680 nM
same,GI50,[3],2590 nM
same,GI50,SK-MEL-2,1390 nM
same,CC50,SK-MEL-2; [13],5890 nM
same,GI50,NCI-H226,2060 nM
same,inhibition,[4],0%
same,GI50,[5],1760 nM
same,GI50,Malme-3M,2080 nM
same,CC50,Malme-3M; [13],8650 nM
same,GI50,[6],240 nM
same,GI50,HCT-116,2110 nM
same,GI50,ACHN,2160 nM
same,GI50,NCI-H522,1830 nM
same,GI50,[7],2620 nM
same,GI50,MCF7,1880 nM
same,GI50,IGROV-1,1790 nM
same,GI50,SW-620,2380 nM
same,GI50,SNB-75,1390 nM
same,LC50,SNB-75,5750 nM
same,GI50,SK-MEL-5,1090 nM
same,CC50,SK-MEL-5; [13],4990 nM
same,GI50,NCI-H23,2560 nM
same,GI50,[8],1820 nM
same,GI50,[9],2630 nM
same,GI50,K562,1850 nM
same,GI50,[10],5150 nM
same,GI50,786-0,1930 nM
same,GI50,KM12,1730 nM
same,GI50,M14,2340 nM
same,GI50,[11],1580 nM
same,GI50,[12],1810 nM
same,GI50,U-251,2490 nM
same,GI50,A549,2830 nM
same,GI50,CAKI-1,1890 nM
COc1c(C(=O)/C=C/c2ccc(Cl)cc2)c(O)c(Br)c2occc12,GI50,MDA-MB-435,3050 nM
same,inhibition,[1],15%
same,GI50,SK-OV-3,1110 nM
same,GI50,[2],3430 nM
same,GI50,NCI-H460,2990 nM
same,GI50,HOP-62,6820 nM
same,GI50,HT-29,4110 nM
same,GI50,[3],6040 nM
same,GI50,SK-MEL-2,4160 nM
same,GI50,NCI-H226,2840 nM
same,inhibition,[4],5%
same,GI50,[5],1910 nM
same,GI50,Malme-3M,2610 nM
same,GI50,[6],1390 nM
same,GI50,HCT-116,2830 nM
same,GI50,ACHN,5090 nM
same,GI50,NCI-H522,2800 nM
same,GI50,[7],2500 nM
same,GI50,MCF7,2360 nM
same,GI50,IGROV-1,3040 nM
same,GI50,SW-620,2710 nM
same,GI50,SNB-75,1800 nM
same,GI50,SK-MEL-5,3330 nM
same,GI50,NCI-H23,3250 nM
same,GI50,[8],6670 nM
same,GI50,[9],3070 nM
same,GI50,K562,2880 nM
same,GI50,[10],3430 nM
same,GI50,786-0,2990 nM
same,GI50,KM12,3490 nM
same,GI50,M14,4820 nM
same,GI50,[11],2090 nM
same,GI50,[12],2370 nM
same,GI50,U-251,3220 nM
same,GI50,A549,6720 nM
same,GI50,CAKI-1,3350 nM

# — ChEMBL document CHEMBL3286372, “Design, synthesis and structure-activity relationship of novel semi-synthetic flavonoids as antiproliferative agents” (2014)
